Measurements taken from ChEMBL document CHEMBL1154352, “Toll-like receptor 7 selective synthetic oligoribonucleotide agonists: synthesis and structure-activity relationship studies” (J Med Chem, 2009).
The source made the active and inactive calls. No cut-off for these calls is given here.

Assays:
PBMC [1] = test: Immunomodulatory activity in human PBMC assessed as induction of IFNalpha at 50 ug/ml after 24 hrs; type: functional, cell-based
Outline: (§1)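 Human PBMCs plated at 5 × 10^6 cells/mL; compounds dissolved in PBS added at various concentrations, 37 °C for 24 h. Supernatant cytokines/chemokines quantified with human Luminex multiplex kit.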

Homo sapiens [2] = organism: Homo sapiens; test: Immunostimulatory activity in human mDC assessed as induction of TNFalpha at 100 ug/ml after 24 hrs; type: functional
Outline: (§2)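 Human mDCs isolated from PBMCs by CD19+ B-cell depletion then BDCA1 positive selection; plated at 1 × 10^6 cells/mL, compounds in PBS, 37 °C for 24 h; supernatant cytokines by human Luminex multiplex. Representative of four independent experiments.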

Homo sapiens [3] = organism: Homo sapiens; test: Immunostimulatory activity in human pDC assessed as induction of IP10 at 100 ug/ml after 24 hrs; type: functional
Outline: (§3)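 Human pDCs plated at 1 × 10^6 cells/mL; compounds in PBS added, 37 °C for 24 h; supernatant cytokines/chemokines by human Luminex multiplex kit.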

PBMC [4] = test: Immunomodulatory activity in human PBMC assessed as induction of IL6 at 50 ug/ml after 24 hrs; type: functional, cell-based; outline: as §1
Homo sapiens [5] = organism: Homo sapiens; test: Immunostimulatory activity in human pDC assessed as induction of IL6 at 100 ug/ml after 24 hrs; type: functional; outline: as §3
PBMC [6] = test: Immunomodulatory activity in human PBMC assessed as induction of MIP1alpha at 50 ug/ml after 24 hrs; type: functional, cell-based; outline: as §1
PBMC [7] = test: Immunomodulatory activity in human PBMC assessed as induction of MIP1beta after 24 hrs; type: functional, cell-based; outline: as §1
Homo sapiens [8] = organism: Homo sapiens; test: Immunostimulatory activity in human mDC assessed as induction of IL6 at 100 ug/ml after 24 hrs; type: functional; outline: as §2
Homo sapiens [9] = organism: Homo sapiens; test: Immunostimulatory activity in human mDC assessed as induction of IP10 at 100 ug/ml after 24 hrs; type: functional; outline: as §2
PBMC [10] = test: Immunomodulatory activity in human PBMC assessed as induction of IL10 after 24 hrs; type: functional, cell-based; outline: as §1
Homo sapiens [11] = organism: Homo sapiens; test: Immunostimulatory activity in human pDC assessed as induction of IFNalpha at 100 ug/ml after 24 hrs; type: functional; outline: as §3
Homo sapiens [12] = organism: Homo sapiens; test: Ratio of human TLR7 activity to human TLR8 activity
Outline: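 TLR7/TLR8 ratio computed from fold NF-κB (SEAP reporter) activation in HEK293 cells stably expressing human TLR7 versus TLR8, compounds at 50 μg/mL, 18 h exposure; representative of three independent experiments.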

PBMC [13] = test: Immunomodulatory activity in human PBMC assessed as induction of IFNalpha after 24 hrs; type: functional, cell-based; outline: as §1
PBMC [14] = test: Immunomodulatory activity in human PBMC assessed as induction of MCP1 at 50 ug/ml after 24 hrs; type: functional, cell-based; outline: as §1
PBMC [15] = test: Immunomodulatory activity in human PBMC assessed as induction of IP10 at 50 ug/ml after 24 hrs; type: functional, cell-based; outline: as §1
Homo sapiens [16] = organism: Homo sapiens; test: Immunostimulatory activity in human mDC assessed as induction of IFNalpha at 100 ug/ml after 24 hrs; type: functional; outline: as §2
[17] = molecular target: T1, Toll-like receptor 7 (Homo sapiens) (UniProt Q9NYK1); test: Activation of human TLR7 expressed in HEK293XL assessed as fold induction of NF-kappaB activity at 50 ug/ml after 18 hrs by reporter gene assay relative to control
T1 sequence (whole entry): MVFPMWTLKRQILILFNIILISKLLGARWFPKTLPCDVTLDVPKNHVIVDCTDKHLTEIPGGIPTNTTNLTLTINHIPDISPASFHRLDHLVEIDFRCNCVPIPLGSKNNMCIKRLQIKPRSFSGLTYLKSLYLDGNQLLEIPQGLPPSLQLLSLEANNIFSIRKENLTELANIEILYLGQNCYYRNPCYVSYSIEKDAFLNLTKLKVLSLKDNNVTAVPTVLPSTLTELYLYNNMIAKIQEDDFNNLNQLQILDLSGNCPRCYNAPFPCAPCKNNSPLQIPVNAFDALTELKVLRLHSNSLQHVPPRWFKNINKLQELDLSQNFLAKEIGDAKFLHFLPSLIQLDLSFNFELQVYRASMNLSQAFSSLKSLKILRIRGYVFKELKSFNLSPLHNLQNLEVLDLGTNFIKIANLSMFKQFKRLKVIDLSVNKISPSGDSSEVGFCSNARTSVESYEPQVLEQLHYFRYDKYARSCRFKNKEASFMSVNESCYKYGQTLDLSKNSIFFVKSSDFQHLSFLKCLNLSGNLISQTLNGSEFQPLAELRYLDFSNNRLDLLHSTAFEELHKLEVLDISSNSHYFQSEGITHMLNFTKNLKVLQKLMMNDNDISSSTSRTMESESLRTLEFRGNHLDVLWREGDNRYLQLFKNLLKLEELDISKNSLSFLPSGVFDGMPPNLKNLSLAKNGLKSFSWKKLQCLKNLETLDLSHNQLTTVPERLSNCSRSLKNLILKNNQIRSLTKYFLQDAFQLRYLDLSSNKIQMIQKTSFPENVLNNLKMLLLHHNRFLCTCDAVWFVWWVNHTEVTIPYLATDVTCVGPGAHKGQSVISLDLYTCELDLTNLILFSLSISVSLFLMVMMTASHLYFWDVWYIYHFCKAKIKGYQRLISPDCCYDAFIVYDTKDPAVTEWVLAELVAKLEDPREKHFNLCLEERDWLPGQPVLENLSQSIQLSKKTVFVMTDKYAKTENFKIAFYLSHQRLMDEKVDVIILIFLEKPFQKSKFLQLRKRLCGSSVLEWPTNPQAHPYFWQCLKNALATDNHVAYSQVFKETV
Outline: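 HEK293 cells stably expressing human TLR7 or TLR8, transiently transfected with SEAP reporter plasmid; medium replaced, SIMRA compounds added, 18 h incubation. Supernatant SEAP measured by QuantiBlue; expressed as fold increase in NF-κB activity over PBS control. Tabulated data at 50 μg/mL, representative of three independent experiments.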

PBMC [18] = test: Immunomodulatory activity in human PBMC assessed as induction of IL12 at 50 ug/ml after 24 hrs; type: functional, cell-based; outline: as §1
PBMC [19] = test: Immunomodulatory activity in human PBMC assessed as induction of TNFalpha at 50 ug/ml after 24 hrs; type: functional, cell-based; outline: as §1
Mus musculus = test: Immunomodulatory activity in C57BL/6 mouse assessed as induction of IL12 release at 25 mg/kg, sc after 2 hrs by ELISA; type: functional, organism-based; parameters: dose 25 mg/kg
Outline: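 Female C57BL/6 wild-type mice, 5–8 weeks old, n=3; compounds given subcutaneously at 10 or 25 mg/kg. Retro-orbital blood at 2 h; serum cytokines by mouse Luminex multiplex or IL-12 ELISA.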

Homo sapiens [20] = organism: Homo sapiens; test: Immunostimulatory activity in human mDC assessed as induction of IL12 at 100 ug/ml after 24 hrs; type: functional; outline: as §2
PBMC [21] = test: Immunomodulatory activity in human PBMC assessed as induction of TNFalpha after 24 hrs; type: functional, cell-based; outline: as §1
PBMC [22] = test: Immunomodulatory activity in human PBMC assessed as induction of MCP1 after 24 hrs; type: functional, cell-based; outline: as §1
PBMC [23] = test: Immunomodulatory activity in human PBMC assessed as induction of IL1-beta at 50 ug/ml after 24 hrs; type: functional, cell-based; outline: as §1
PBMC [24] = test: Immunomodulatory activity in human PBMC assessed as induction of MIP1beta at 50 ug/ml after 24 hrs; type: functional, cell-based; outline: as §1

For `Nc1ccn([C@@H]2O[C@H](COP(=O)(S)O[C@H]3[C@@H](O)[C@H](n4cnc5c(N)ncnc54)O[C@@H]3CO)[C@@H](OP(=O)(S)OC[C@H]3O[C@@H](n4ccc(=O)[nH]c4=O)[C@H](O)[C@@H]3OP(=O)(S)OC[C@H]3O[C@@H](n4ccc5c(=O)[nH]c(N)nc54)[C@H](O)[C@@H]3OP(=O)(S)OC[C@H]3O[C@@H](n4ccc(N)nc4=O)[C@H](O)[C@@H]3OP(=O)(S)OC[C@H]3O[C@@H](n4ccc5c(=O)[nH]c(N)nc54)[C@H](O)[C@@H]3OP(=O)(S)OC[C@H]3O[C@@H](n4cnc5c(N)ncnc54)[C@H](O)[C@@H]3OP(=O)(S)OC[C@H]3O[C@@H](n4ccc5c(=O)[nH]c(N)nc54)[C@H](O)[C@@H]3OP(=O)(S)OC[C@H]3O[C@@H](n4ccc(N)nc4=O)[C@H](O)[C@@H]3OP(=O)(S)OC[C@H]3O[C@@H](n4ccc(=O)[nH]c4=O)[C@H](O)[C@@H]3OP(=O)(S)OC[C@H]3O[C@@H](n4ccc(=O)[nH]c4=O)[C@H](O)[C@@H]3OP(=O)(S)OCC(O)COP(=O)(S)O[C@H]3[C@@H](O)[C@H](n4ccc(=O)[nH]c4=O)O[C@@H]3COP(=O)(S)O[C@H]3[C@@H](O)[C@H](n4ccc(=O)[nH]c4=O)O[C@@H]3COP(=O)(S)O[C@H]3[C@@H](O)[C@H](n4ccc(N)nc4=O)O[C@@H]3COP(=O)(S)O[C@H]3[C@@H](O)[C@H](n4ccc5c(=O)[nH]c(N)nc54)O[C@@H]3COP(=O)(S)O[C@H]3[C@@H](O)[C@H](n4cnc5c(N)ncnc54)O[C@@H]3COP(=O)(S)O[C@H]3[C@@H](O)[C@H](n4ccc5c(=O)[nH]c(N)nc54)O[C@@H]3COP(=O)(S)O[C@H]3[C@@H](O)[C@H](n4ccc(N)nc4=O)O[C@@H]3COP(=O)(S)O[C@H]3[C@@H](O)[C@H](n4ccc5c(=O)[nH]c(N)nc54)O[C@@H]3COP(=O)(S)O[C@H]3[C@@H](O)[C@H](n4ccc(=O)[nH]c4=O)O[C@@H]3COP(=O)(S)O[C@H]3[C@@H](O)[C@H](n4ccc(N)nc4=O)O[C@@H]3COP(=O)(S)O[C@H]3[C@@H](O)[C@H](n4cnc5c(N)ncnc54)O[C@@H]3CO)[C@H]2O)c(=O)n1` (stereo not given in full), the Activity (PBMC [1]) was 266 pg/mL, the Activity (Homo sapiens [2]) was “Active” and the Activity (Homo sapiens [3]) was “Active”. For the same compound, the Activity (PBMC [4]) was 2580 pg/mL, the Activity (Homo sapiens [5]) was “Active” and the Activity (PBMC [6]) was 4890 pg/mL. For the same compound, the Activity (PBMC [7]) was “Dose-dependent effect”, the Activity (Homo sapiens [8]) was “Active” and the Activity (Homo sapiens [9]) was “Active”. The Activity (PBMC [10]) was “Dose-dependent effect”, the Activity (Homo sapiens [11]) was “Active” and the Ratio (Homo sapiens [12]) was 15.9. For the same compound, the Activity (PBMC [13]) was “Dose-dependent effect”, the Activity (PBMC [14]) was 51400 pg/mL and the Activity (PBMC [15]) was 395 pg/mL. For the same compound, the Activity (Homo sapiens [16]) was “Active”, the fold change (FC) [17] was 27 and the Activity (PBMC [18]) was 337 pg/mL. The Activity (PBMC [19]) was 256 pg/mL, the Activity (Mus musculus) was “Active” and the Activity (Homo sapiens [20]) was “Active”. The Activity (PBMC [21]) was “Dose-dependent effect”, the Activity (PBMC [22]) was “Dose-dependent effect” and the Activity (PBMC [23]) was 196 pg/mL. It also gave an Activity (PBMC [24]) of 8980 pg/mL.
